Results on one molecule are retold here after ChEMBL document CHEMBL3751796, “Structure-Based Discovery of Novel Cyclophilin A Inhibitors for the Treatment of Hepatitis C Virus Infections” (J Med Chem, 2015).

In data set [1] the test system is Hepatitis C virus. Description: Antiviral activity against HCV genotype 1b Con1 infected in human Huh7.5 cells assessed as inhibition of NS5A expression in total cell lysate at 2 uM by Western blot analysis. The data set is classed as functional, organism-based. To be noted: Hepacivirus hominis, isolate Con1, Huh-7. In outline:
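Con1b replicon cells treated with 2 μM. Total lysates, and a membrane fraction prepared by hypotonic buffer, dounce homogenization, 220g spin and then 68 000g for 1 h at 4 °C, analyzed by Western blot for NS5A and NS5B.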

Data set [2] relates to Hepatitis C virus. Description: Antiviral activity against HCV genotype 1b Con1 infected in human Huh7 cells xenografted in immunodeficient NOD/SCID mouse assessed as inhibition of HCV RNA level in liver at 50 mg/kg, ip up to 14 days by qRT-PCR method. The data set is classed as functional, organism-based. To be noted: Hepacivirus hominis, isolate Con1, Huh-7. In outline: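 NOD/SCID mice engrafted intrasplenically with Huh7 HCV-Con1b replicon cells (1 × 10^6 in PBS). From week 6, 50 mg/kg given ip for 14 days, five mice per group. Liver HCV RNA measured by SYBR Green qRT-PCR, 2^−ΔΔCT method, normalized to GAPDH, fold change vs controls.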
A general note: Xenograft models place foreign cells or tissue in a host animal.

Data set [3] concerns Hepatitis C virus. The experiment in a line: Antiviral activity against HCV infected in human Huh7.5 cells assessed as inhibition of HCV-specific RNA by qRT-PCR method in presence of IFN-alpha. It counts as functional, organism-based. To be noted: Hepacivirus hominis; Huh-7. A general note: Quantitative PCR measures a nucleic acid by following its amplification.
Data set [4] can be described thus: Cytotoxicity against HCV infected human Huh7.5 cells assessed as cell death by MTT assay in presence of IFN-alpha. It counts as cell-based. To be noted: huh-7.
The species named for data set [5] is Mus musculus. Description: Activation of calcium-dependent calcineurin phosphatase activity in ionomycin-stimulated BALB/c mouse assessed as production of IL-2 at 1 to 10 uM after 24 hrs by ELISA. The method, boiled down:
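Mouse spleen cells, 2 × 10^6/well, stimulated with ionomycin 1 μg/mL and treated with a dose series for 24 h at 37 °C. Media from triplicate wells pooled. IL-2 measured by ELISA and calculated from IL-2 standards.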
In general terms: ELISA stands for enzyme-linked immunosorbent assay.

For data set [6], the target named is T1, Peptidyl-prolyl cis-trans isomerase A (Homo sapiens, UniProt P62937). The experiment in a line: Inhibition of recombinant GST-tagged Cyclophilin A (unknown origin) interaction with HCV GST-tagged NS5B at 2 to 4 uM by GST pulldown assay.
Target sequence in this assay (P62937 whole entry, looked up): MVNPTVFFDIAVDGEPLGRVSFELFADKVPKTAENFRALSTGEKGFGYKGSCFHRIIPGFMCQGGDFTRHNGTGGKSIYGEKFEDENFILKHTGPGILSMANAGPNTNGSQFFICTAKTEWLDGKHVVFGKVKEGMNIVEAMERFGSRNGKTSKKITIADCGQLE
Data set [7] has as its system Hepatitis C virus. Description: Antiviral activity against HCV genotype 1b Con1 infected in human Huh7.5 cells assessed as inhibition of NS5B expression at 2 uM by DAPI staining based confocal microscopy. The data set is classed as functional, organism-based. To be noted: Hepacivirus hominis, isolate Con1, Huh-7. The method, boiled down: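 Con1b replicon cells treated at 2 μM. Stained with Alexa red anti-NS5A and Alexa green anti-NS5B antibodies plus DAPI, then imaged by confocal microscopy for colocalization. Images representative of at least three experiments.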

For data set [8], the target named is T1, Peptidyl-prolyl cis-trans isomerase A. The experiment in a line: Inhibition of Cyclophilin A peptidyl-prolyl cis-trans isomerase activity (unknown origin) using Succ-Ala-Leu-Pro-Phe-p-nitroaniline as substrate by enzyme kinetic analysis.
Target sequence in this assay (P62937 whole entry): as the sequence (P62937 whole entry, looked up) above
The species named for data set [9] is Mus musculus. The experiment in a line: Inhibition of calcium-dependent calcineurin phosphatase activity in ionomycin-stimulated BALB/c mouse splenocytes assessed as reduction in dephosphorylation of R2 phosphopeptide at 1 to 10 uM preincubated for 20 hrs followed by ionomycin stimulation measured after 4 hrs. In outline: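 Mouse splenocytes (2 × 10^6 cells/well) were incubated with compound for 20 h, then stimulated with 1 μg/mL ionomycin for another 4 h or left unstimulated. Calcineurin activity was measured by dephosphorylation of RII phosphopeptide using a cellular activity kit.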

Data set [10] relates to Hepatitis C virus. Description: Antiviral activity against HCV genotype 1b Con1 infected in human Huh7 cells xenografted in immunodeficient NOD/SCID mouse assessed as inhibition of NS5A expression in liver at 50 mg/kg, ip up to 14 days by Western blot analysis. It counts as functional, organism-based. To be noted: Hepacivirus hominis, isolate Con1, Huh-7. The method, boiled down:
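Liver tissue from NOD/SCID mice engrafted with Huh7 Con1b replicon cells and dosed ip at 50 mg/kg for 14 days (5 per group). NS5A protein read by SDS-PAGE Western blot with chemiluminescence detection.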

Data set [11] concerns Hepatitis C virus. The experiment in a line: Antiviral activity against recombinant HCV genotype 2a JFH1 infected in human […] for 5 hrs measured on day 3 post infection by luciferase reporter gene assay. It counts as functional, organism-based, Hepacivirus hominis. To be noted: JFH-1, Huh-7. In outline:
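Huh7.5 cells infected with JFH1-Luc virus (MOI 0.004) for 5 h at 37 °C with 3-fold serial dilutions of compound. Renilla luciferase read from lysates on day 3 postinfection to derive EC50.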

The source made the active and inactive calls. The rule behind the calls is not given here.

With `COc1cc(C(C(=O)NC2CCCCC2)N(C(=O)Cc2c[nH]c3ccccc23)c2ccc(C(C)C)cc2)cc(OC)c1OC` (stereo unspecified), the inhibition result (in the data set on Hepatitis C virus [1]; in the data set on Hepatitis C virus [2]; with Hepatitis C virus [3]; in [6]; in the data set on Hepatitis C virus [7]; with Hepatitis C virus [10]) was “Active” each time. In addition, the Activity result in data set [4] is reported as “Non-toxic”. Also, the outcome in the data set listed under Mus musculus [5] was Active. For the same molecule, the concentration for half-maximal inhibition (IC50) – broadly, the midpoint of a concentration-inhibition curve – in data set [8] is 5.5 nM. The inhibition result in the data set listed under Mus musculus [9] was “inactive”. Besides, in the data set on Hepatitis C virus [11], the EC50 (as a rule, the concentration at which the effect is half-maximal) is 5200 nM.
